ChEMBL document CHEMBL2086318, “Synthesis and in vitro antimycobacterial activity of 2-methoxybenzanilides and their thioxo analogues” (Eur J Med Chem, 2012)
Converted amounts (≈) assume the structure as drawn.

Experiments:
Mycobacterium kansasii [1] = assay: Antimycobacterial activity against Mycobacterium kansasii My 6509/96 clinical isolate after 7 days by micromethod; assay type: functional; settings: My 6509/96, 168 h
Mycobacterium avium [2] = assay: Antimycobacterial activity against Mycobacterium avium My 330/88 after 21 days by micromethod; assay type: functional; settings: My 330/88, 504 h
Mycobacterium kansasii [3] = assay: Antimycobacterial activity against Mycobacterium kansasii My 235/80 after 14 days by micromethod; assay type: functional; settings: My 235/80, 336 h
Mycobacterium avium [4] = assay: Antimycobacterial activity against Mycobacterium avium My 330/88 after 14 days by micromethod; assay type: functional; settings: My 330/88, 336 h
[5] = test system: Mycobacterium tuberculosis; assay: Antimycobacterial activity against Mycobacterium tuberculosis My 331/88 after 14 days by micromethod; assay type: functional; settings: My 331/88, 336 h
Outline: (§1)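 MIC by micromethod at 37 °C, read after 14 and 21 days. Inocula were M. tuberculosis My 331/88 at 10^-3 dilution and M. avium My 330/88 at 10^-5 dilution. Compounds added in DMSO across 1000, 500, 250, 125, 62.5, 32, 16, 8, 4, 2, 1 and 0.5; isoniazid standard in sterile water. MIC taken as the lowest concentration inhibiting growth.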

Mycobacterium kansasii [6] = assay: Antimycobacterial activity against Mycobacterium kansasii My 6509/96 clinical isolate after 21 days by micromethod; assay type: functional; settings: My 6509/96, 504 h
HepG2 = assay: Cytotoxicity against human HepG2 cells after 24 hrs by CellTiter assay; assay type: cell-based; settings: HepG2, 24 h
Outline: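 Hep G2 cells (passage 12), 10,000 per well in MEM with 1% glutamine, 10% FBS and 1% nonessential amino acids, preincubated 24 h at 37 °C, 5% CO2. Compounds dissolved in DMSO, tested at eight concentrations in quadruplicate for 24 h at 37 °C. MTS-type reagent added for 1.5 h, absorbance read at 490 nm. IC50 = concentration reducing viability to 50% of control.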

Mycobacterium kansasii [7] = assay: Antimycobacterial activity against Mycobacterium kansasii My 6509/96 clinical isolate after 14 days by micromethod; assay type: functional; settings: My 6509/96, 336 h
[8] = Selectivity ratio of IC50 for human HepG2 cells to MIC for Mycobacterium tuberculosis My 331/88 after 14 days; assay type: functional
Outline: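 HepG2 cells (passage 12) at 10,000 cells/well in MEM with 10% FBS, 1% glutamine and 1% nonessential amino acids, pre-incubated 24 h at 37 °C, 5% CO2. Compounds in DMSO at eight concentrations in quadruplicate for 24 h. MTS-type reagent added for 1.5 h, absorbance at 490 nm. IC50 from curve fit. SI = IC50 / 14-day MIC against M. tuberculosis 331/88.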

[9] = biological target: T1, Isocitrate lyase (Mycobacterium tuberculosis) (UniProt P9WKK7); assay: Inhibition of Mycobacterium tuberculosis H37Rv isocitrate lyase expressed in Escherichia coli BL21(DE3) using (+)-potassium Ds-threo-isocitrate as substrate assessed as glyoxylate phenyl hydrazone formation at 100 umol/L by spectrophotometry
T1 sequence (whole entry): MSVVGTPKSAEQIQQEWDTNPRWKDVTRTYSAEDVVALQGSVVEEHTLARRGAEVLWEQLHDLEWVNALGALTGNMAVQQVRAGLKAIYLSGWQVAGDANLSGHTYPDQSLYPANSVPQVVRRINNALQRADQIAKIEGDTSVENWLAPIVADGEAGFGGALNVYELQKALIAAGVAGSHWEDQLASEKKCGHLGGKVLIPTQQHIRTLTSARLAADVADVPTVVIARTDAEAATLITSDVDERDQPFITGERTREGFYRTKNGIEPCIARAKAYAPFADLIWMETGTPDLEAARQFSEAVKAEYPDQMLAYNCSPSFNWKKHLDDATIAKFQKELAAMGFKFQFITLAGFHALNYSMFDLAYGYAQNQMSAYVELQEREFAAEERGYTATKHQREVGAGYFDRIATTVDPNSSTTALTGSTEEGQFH

[10] = test system: Mycobacterium tuberculosis; assay: Antimycobacterial activity against Mycobacterium tuberculosis My 331/88 after 21 days by micromethod; assay type: functional; settings: My 331/88, 504 h; outline: as §1
Mycobacterium kansasii [11] = assay: Antimycobacterial activity against Mycobacterium kansasii My 235/80 after 7 days by micromethod; assay type: functional; settings: My 235/80, 168 h
Mycobacterium kansasii [12] = assay: Antimycobacterial activity against Mycobacterium kansasii My 235/80 after 21 days by micromethod; assay type: functional; settings: My 235/80, 504 h

Row | Compound | MIC (Mycobacterium kansasii [1]) | MIC (Mycobacterium avium [2]) | MIC (Mycobacterium kansasii [3]) | MIC (Mycobacterium avium [4]) | MIC [5] | MIC (Mycobacterium kansasii [6]) | IC50 (HepG2) | MIC (Mycobacterium kansasii [7]) | Selectivity ratio [8] | inhibition [9] | MIC [10] | MIC (Mycobacterium kansasii [11]) | MIC (Mycobacterium kansasii [12])
1 | COc1cc(Cl)ccc1C(=S)Nc1cccc(C(F)(F)F)c1 | 16 µM (≈ 5.53 µg/mL) | 32 µM (≈ 11.1 µg/mL) | 32 µM (≈ 11.1 µg/mL) | 32 µM (≈ 11.1 µg/mL) | 4 µM (≈ 1.38 µg/mL) | 32 µM (≈ 11.1 µg/mL) | 1.81 µM | 32 µM (≈ 11.1 µg/mL) | 0.45 | 23% | 8 µM (≈ 2.77 µg/mL) | 16 µM (≈ 5.53 µg/mL) | 32 µM (≈ 11.1 µg/mL)
2 | COc1cc(Cl)ccc1C(=S)Nc1ccc(Cl)cc1 | 16 µM (≈ 5 µg/mL) | 32 µM (≈ 9.99 µg/mL) | 62.5 µM (≈ 19.5 µg/mL) | 32 µM (≈ 9.99 µg/mL) | 4 µM (≈ 1.25 µg/mL) | 62.5 µM (≈ 19.5 µg/mL) | 2.93 µM | 32 µM (≈ 9.99 µg/mL) | 0.73 | 39% | 16 µM (≈ 5 µg/mL) | 32 µM (≈ 9.99 µg/mL) | 62.5 µM (≈ 19.5 µg/mL)
3 | COc1cc(Cl)ccc1C(=S)Nc1cccc(Cl)c1 | 16 µM (≈ 5 µg/mL) | 16 µM (≈ 5 µg/mL) | 32 µM (≈ 9.99 µg/mL) | 16 µM (≈ 5 µg/mL) | 4 µM (≈ 1.25 µg/mL) | 32 µM (≈ 9.99 µg/mL) | 11.7 µM | 32 µM (≈ 9.99 µg/mL) | 2.92 | 20% | 16 µM (≈ 5 µg/mL) | 16 µM (≈ 5 µg/mL) | 32 µM (≈ 9.99 µg/mL)
4 | COc1cc(Cl)ccc1C(=O)Nc1cccc([N+](=O)[O-])c1 | 125 µM (≈ 38.3 µg/mL) | 125 µM (≈ 38.3 µg/mL) | 250 µM (≈ 76.7 µg/mL) | 125 µM (≈ 38.3 µg/mL) | 125 µM (≈ 38.3 µg/mL) | 125 µM (≈ 38.3 µg/mL) |  | 125 µM (≈ 38.3 µg/mL) |  |  | 125 µM (≈ 38.3 µg/mL) | 125 µM (≈ 38.3 µg/mL) | 250 µM (≈ 76.7 µg/mL)
5 | COc1ccc(Cl)cc1C(=O)Nc1cccc(Br)c1 | 62.5 µM (≈ 21.3 µg/mL) | 62.5 µM (≈ 21.3 µg/mL) | 62.5 µM (≈ 21.3 µg/mL) | 62.5 µM (≈ 21.3 µg/mL) | 125 µM (≈ 42.6 µg/mL) | 62.5 µM (≈ 21.3 µg/mL) |  | 62.5 µM (≈ 21.3 µg/mL) |  |  | 125 µM (≈ 42.6 µg/mL) | 62.5 µM (≈ 21.3 µg/mL) | 62.5 µM (≈ 21.3 µg/mL)
6 | COc1cc(Cl)ccc1C(=O)Nc1cccc(C(F)(F)F)c1 | 125 µM (≈ 41.2 µg/mL) | 125 µM (≈ 41.2 µg/mL) | 250 µM (≈ 82.4 µg/mL) | 125 µM (≈ 41.2 µg/mL) | 250 µM (≈ 82.4 µg/mL) | 125 µM (≈ 41.2 µg/mL) |  | 125 µM (≈ 41.2 µg/mL) |  |  | 250 µM (≈ 82.4 µg/mL) | 125 µM (≈ 41.2 µg/mL) | 250 µM (≈ 82.4 µg/mL)
7 | COc1cc(Cl)ccc1C(=O)Nc1ccc(Cl)c(Cl)c1 | 125 µM (≈ 41.3 µg/mL) | 125 µM (≈ 41.3 µg/mL) | 125 µM (≈ 41.3 µg/mL) | 125 µM (≈ 41.3 µg/mL) | 125 µM (≈ 41.3 µg/mL) | 125 µM (≈ 41.3 µg/mL) |  | 125 µM (≈ 41.3 µg/mL) |  |  | 125 µM (≈ 41.3 µg/mL) | 125 µM (≈ 41.3 µg/mL) | 125 µM (≈ 41.3 µg/mL)
8 | COc1cc(Cl)ccc1C(=S)Nc1ccc(Cl)c(Cl)c1 | 16 µM (≈ 5.55 µg/mL) | 32 µM (≈ 11.1 µg/mL) | 32 µM (≈ 11.1 µg/mL) | 32 µM (≈ 11.1 µg/mL) | 2 µM (≈ 0.693 µg/mL) | 32 µM (≈ 11.1 µg/mL) | 6.5 µM | 32 µM (≈ 11.1 µg/mL) | 3.25 | 17% | 8 µM (≈ 2.77 µg/mL) | 16 µM (≈ 5.55 µg/mL) | 62.5 µM (≈ 21.7 µg/mL)
9 | COc1ccc(Cl)cc1C(=S)Nc1ccc(C(F)(F)F)cc1 | 8 µM (≈ 2.77 µg/mL) | 16 µM (≈ 5.53 µg/mL) | 16 µM (≈ 5.53 µg/mL) | 16 µM (≈ 5.53 µg/mL) | 16 µM (≈ 5.53 µg/mL) | 16 µM (≈ 5.53 µg/mL) |  | 16 µM (≈ 5.53 µg/mL) |  |  | 16 µM (≈ 5.53 µg/mL) | 8 µM (≈ 2.77 µg/mL) | 32 µM (≈ 11.1 µg/mL)
10 | COc1cc(Cl)ccc1C(=S)Nc1ccc(C(F)(F)F)cc1 | 8 µM (≈ 2.77 µg/mL) | 32 µM (≈ 11.1 µg/mL) | 32 µM (≈ 11.1 µg/mL) | 32 µM (≈ 11.1 µg/mL) | 8 µM (≈ 2.77 µg/mL) | 32 µM (≈ 11.1 µg/mL) |  | 32 µM (≈ 11.1 µg/mL) |  |  | 16 µM (≈ 5.53 µg/mL) | 16 µM (≈ 5.53 µg/mL) | 62.5 µM (≈ 21.6 µg/mL)
11 | COc1cc(Cl)ccc1C(=S)Nc1cccc(Br)c1 | 125 µM (≈ 44.6 µg/mL) | 125 µM (≈ 44.6 µg/mL) | 125 µM (≈ 44.6 µg/mL) | 125 µM (≈ 44.6 µg/mL) | 32 µM (≈ 11.4 µg/mL) | 125 µM (≈ 44.6 µg/mL) |  | 125 µM (≈ 44.6 µg/mL) |  |  | 32 µM (≈ 11.4 µg/mL) | 125 µM (≈ 44.6 µg/mL) | 125 µM (≈ 44.6 µg/mL)
12 | COc1cc(Cl)ccc1C(=O)Nc1ccc(Cl)cc1 | 8 µM (≈ 2.37 µg/mL) | 32 µM (≈ 9.48 µg/mL) | 16 µM (≈ 4.74 µg/mL) | 8 µM (≈ 2.37 µg/mL) | 125 µM (≈ 37 µg/mL) | 62.5 µM (≈ 18.5 µg/mL) |  | 16 µM (≈ 4.74 µg/mL) |  |  | 125 µM (≈ 37 µg/mL) | 8 µM (≈ 2.37 µg/mL) | 62.5 µM (≈ 18.5 µg/mL)
13 | COc1ccc(Cl)cc1C(=O)Nc1ccc(C(F)(F)F)cc1 | 62.5 µM (≈ 20.6 µg/mL) | 250 µM (≈ 82.4 µg/mL) | 500 µM (≈ 165 µg/mL) | 250 µM (≈ 82.4 µg/mL) | 250 µM (≈ 82.4 µg/mL) | 250 µM (≈ 82.4 µg/mL) |  | 250 µM (≈ 82.4 µg/mL) |  |  | 250 µM (≈ 82.4 µg/mL) | 125 µM (≈ 41.2 µg/mL) | 500 µM (≈ 165 µg/mL)
14 | COc1ccc(Cl)cc1C(=O)Nc1ccc(Cl)c(Cl)c1 | 62.5 µM (≈ 20.7 µg/mL) | 250 µM (≈ 82.6 µg/mL) | 250 µM (≈ 82.6 µg/mL) | 250 µM (≈ 82.6 µg/mL) | 125 µM (≈ 41.3 µg/mL) | 125 µM (≈ 41.3 µg/mL) |  | 125 µM (≈ 41.3 µg/mL) |  |  | 125 µM (≈ 41.3 µg/mL) | 62.5 µM (≈ 20.7 µg/mL) | 250 µM (≈ 82.6 µg/mL)
15 | COc1cc(Cl)ccc1C(=S)Nc1ccc(Br)cc1 | 16 µM (≈ 5.71 µg/mL) | 62.5 µM (≈ 22.3 µg/mL) | 62.5 µM (≈ 22.3 µg/mL) | 16 µM (≈ 5.71 µg/mL) | 4 µM (≈ 1.43 µg/mL) | 62.5 µM (≈ 22.3 µg/mL) | 3.55 µM | 32 µM (≈ 11.4 µg/mL) | 0.89 | 27% | 16 µM (≈ 5.71 µg/mL) | 32 µM (≈ 11.4 µg/mL) | 62.5 µM (≈ 22.3 µg/mL)
